Laboratory results as given in ChEMBL document CHEMBL4196006, “Aryl thiosemicarbazones for the treatment of trypanosomatidic infections” (Eur J Med Chem, 2018).
Calls of active or inactive are those of the source. The calls are words filed in the database; no cut-off is given here.

Assays:
[1] = Cytotoxicity against human A549 cells assessed as growth inhibition at 10 uM after 48 hrs by CellTiter-Glo assay relative to control; values are per cent of control; details: A549 cells
CYP1A2 = target: T1, CYP1A2 (Homo sapiens, UniProt P05177); assay: Inhibition of human microsomal CYP1A2 expressed in baculovirus infected BTI-TN-5B1-4 cells at 10 uM incubated for 30 mins by luciferase assay relative to control; assay type: ADME
T1 sequence (P05177 whole entry): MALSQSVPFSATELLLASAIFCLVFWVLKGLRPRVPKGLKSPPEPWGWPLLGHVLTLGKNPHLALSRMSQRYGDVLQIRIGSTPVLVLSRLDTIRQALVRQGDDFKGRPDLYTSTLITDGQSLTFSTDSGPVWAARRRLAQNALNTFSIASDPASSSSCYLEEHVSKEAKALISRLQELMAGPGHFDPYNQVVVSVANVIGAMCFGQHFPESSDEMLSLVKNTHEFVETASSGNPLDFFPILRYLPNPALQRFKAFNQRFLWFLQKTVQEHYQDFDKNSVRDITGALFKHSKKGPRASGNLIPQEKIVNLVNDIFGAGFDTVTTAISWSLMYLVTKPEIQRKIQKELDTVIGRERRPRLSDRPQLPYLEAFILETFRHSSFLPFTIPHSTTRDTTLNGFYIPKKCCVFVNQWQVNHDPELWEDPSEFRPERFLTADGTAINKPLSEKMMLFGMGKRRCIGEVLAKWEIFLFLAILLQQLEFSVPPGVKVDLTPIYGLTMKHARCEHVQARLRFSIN
Procedure, shortened: (§1)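 CYP1A2, 2C9, 2C19, 2D6 and 3A4 in microsomes from baculovirus-infected insect cells, each with a P450-Glo luminogenic substrate. Inhibition read as loss of light; single-point at 10 μM, triplicate.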

[2] = Cytotoxicity against human U2OS cells assessed as viable cells at 50 uM after 72 hrs by MTT assay relative to control; assay type: cell-based; details: read-out: Activity
Leishmania infantum = assay: Antileishmanial activity against Leishmania infantum amastigote form assessed as parasite growth inhibition at 50 uM after 72 hrs by steady-Glo reagent based assay relative to control; assay type: functional; details: read-out: GI
Procedure, shortened: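 Intramacrophage L. infantum amastigotes in THP-1-derived macrophages, tested at 50 μM or in dose-response. Plates held 72 h at 37 °C, 5% CO2. Medium was replaced by PBS, macrophages lysed, and parasites read by Steady-Glo luminescence. High-content imaging gave host cell number, infection ratio (infected/total cells) and parasites per infected cell. Values are means of at least two independent experiments.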

Trypanosoma cruzi = assay: Antitrypanosomal activity against Trypanosoma cruzi amastigote form infected in human U2OS cells assessed as parasite growth inhibition at 50 uM after 72 hrs relative to control; assay type: functional; details: for inhibition of growth at 50 µM: read-out: GI
Procedure, shortened: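 U2OS monolayers grown for 24 h, then infected with tissue-derived trypomastigotes of T. cruzi Y strain. Compounds were added 24 h after infection at 50 μM (single-point) or in dose-response, with 72 h exposure. Plates were fixed, stained and analysed by high-content imaging; activity was normalized to infected and non-infected controls. Means of at least two experiments; benznidazole as reference.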

[3] = Cytotoxicity against human THP1 cells assessed as viable cells at 100 uM after 72 hrs by MTT assay relative to control; assay type: cell-based, THP-1; details: read-out: Activity
Procedure, shortened: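 THP-1-derived macrophages exposed to compounds for 72 h, tested at 100 μM or in dose-response; viability read by MTT colorimetric assay.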

Aurora kinase B = Aurora kinase B (Homo sapiens, UniProt Q96GD4); assay: Inhibition of recombinant full-length human aurora B kinase expressed in baculovirus system at 10 uM using MBP as substrate incubated for 45 mins by ADP-glo kinase assay; details: probe MBP
Procedure, shortened: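 Aurora B activity measured as ADP formation via coupled luciferase ADP-Glo luminescence; single-point at 10 μM, triplicate.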

Trypanosoma brucei [4] = assay: Antitrypanosomal activity against Trypanosoma brucei Lister 427 bloodstream form assessed as parasite growth inhibition at 50 uM after 72 hrs by SYBR Green assay relative to control; assay type: functional; details: Lister 427, 72 h, read-out: GI
hERG (KCNH2) = hERG (KCNH2) (Homo sapiens, UniProt Q12809); assay: Inhibition of human ERG at 10 uM incubated for 2 hrs by fluorescence polarisation assay relative to control
CYP3A4 = CYP3A4 (Homo sapiens, UniProt P08684); assay: Inhibition of human microsomal CYP3A4 expressed in baculovirus infected BTI-TN-5B1-4 cells at 10 uM incubated for 30 mins by luciferase assay relative to control; assay type: ADME
Procedure, shortened: as §1

Trypanosoma brucei [5] = assay: Antitrypanosomal activity against Trypanosoma brucei Lister 427 bloodstream form at 10 uM after 72 hrs by resazurin dye-based assay relative to control; assay type: functional
[6] = Cytotoxicity against human WI38 cells assessed as growth inhibition at 10 uM after 48 hrs by CellTiter-Glo assay relative to control; values are per cent of control; details: WI38 cells
Trypanosoma brucei [7] = assay: Potentiation of methotrexate-induced antitrypanosomal activity against Trypanosoma brucei Lister 427 bloodstream form at 10 uM after 72 hrs by resazurin dye-based assay relative to control; assay type: functional
CYP2C19 = CYP2C19 (Homo sapiens, UniProt P33261); assay: Inhibition of human microsomal CYP2C19 expressed in baculovirus infected BTI-TN-5B1-4 cells at 10 uM incubated for 30 mins by luciferase assay relative to control; assay type: ADME
Procedure, shortened: as §1

Trypanosoma brucei [8] = assay: Potentiation of methotrexate-induced antitrypanosomal activity against Trypanosoma brucei Lister 427 bloodstream form at 10 uM after 72 hrs by resazurin dye-based assay; assay type: functional
[9] = target: T2, Pteridine reductase 1 (Leishmania major) (UniProt Q01782); assay: Inhibition of Leishmania major PTR1 at 50 uM using H2B as substrate in presence of NADPH by photometric analysis relative to control
T2 sequence (whole entry): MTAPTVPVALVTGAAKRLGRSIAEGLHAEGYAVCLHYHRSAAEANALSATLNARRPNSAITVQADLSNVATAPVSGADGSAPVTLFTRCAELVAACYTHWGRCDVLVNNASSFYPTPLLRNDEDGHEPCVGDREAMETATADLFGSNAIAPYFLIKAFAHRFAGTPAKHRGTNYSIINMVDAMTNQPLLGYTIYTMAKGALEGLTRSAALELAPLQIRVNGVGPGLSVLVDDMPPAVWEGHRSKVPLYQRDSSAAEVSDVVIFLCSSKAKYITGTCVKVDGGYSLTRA

CYP2C9 = CYP2C9 (Homo sapiens, UniProt P11712); assay: Inhibition of human microsomal CYP2C9 expressed in baculovirus infected BTI-TN-5B1-4 cells at 10 uM incubated for 30 mins by luciferase assay relative to control; assay type: ADME
Procedure, shortened: as §1

[10] = Cytotoxicity against human 786-O cells assessed as inhibition of mitochondrial viability at 10 uM after 6 hrs by CMXRos staining based assay relative to control; assay type: cell-based, 786-0; details: read-out: INH
Procedure, shortened: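 Mitochondrial toxicity monitored by MitoTracker Red CMXRos uptake and high-content imaging; compound at 10 μM, triplicate.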

[11] = target: T3, Pteridine reductase, putative (Trypanosoma brucei) (UniProt Q581W1); assay: Inhibition of Trypanosoma brucei PTR1 at 50 uM using H2B as substrate in presence of NADPH by photometric analysis relative to control
T3 sequence (whole entry): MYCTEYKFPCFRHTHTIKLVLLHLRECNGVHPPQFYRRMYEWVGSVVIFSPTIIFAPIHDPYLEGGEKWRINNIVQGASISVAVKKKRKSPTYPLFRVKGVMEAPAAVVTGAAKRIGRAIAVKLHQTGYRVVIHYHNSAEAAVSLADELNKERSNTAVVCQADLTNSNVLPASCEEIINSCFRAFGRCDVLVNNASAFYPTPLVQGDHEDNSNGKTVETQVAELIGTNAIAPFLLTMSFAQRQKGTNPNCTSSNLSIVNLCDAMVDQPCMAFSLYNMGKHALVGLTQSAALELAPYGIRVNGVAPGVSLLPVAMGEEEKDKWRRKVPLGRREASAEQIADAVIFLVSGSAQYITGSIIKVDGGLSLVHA

CYP2D6 = CYP2D6 (Homo sapiens, UniProt P10635); assay: Inhibition of human microsomal CYP2D6 expressed in baculovirus infected BTI-TN-5B1-4 cells at 10 uM incubated for 30 mins by luciferase assay relative to control; assay type: ADME
Procedure, shortened: as §1

Chain of CYP2C19 (P33261 whole entry): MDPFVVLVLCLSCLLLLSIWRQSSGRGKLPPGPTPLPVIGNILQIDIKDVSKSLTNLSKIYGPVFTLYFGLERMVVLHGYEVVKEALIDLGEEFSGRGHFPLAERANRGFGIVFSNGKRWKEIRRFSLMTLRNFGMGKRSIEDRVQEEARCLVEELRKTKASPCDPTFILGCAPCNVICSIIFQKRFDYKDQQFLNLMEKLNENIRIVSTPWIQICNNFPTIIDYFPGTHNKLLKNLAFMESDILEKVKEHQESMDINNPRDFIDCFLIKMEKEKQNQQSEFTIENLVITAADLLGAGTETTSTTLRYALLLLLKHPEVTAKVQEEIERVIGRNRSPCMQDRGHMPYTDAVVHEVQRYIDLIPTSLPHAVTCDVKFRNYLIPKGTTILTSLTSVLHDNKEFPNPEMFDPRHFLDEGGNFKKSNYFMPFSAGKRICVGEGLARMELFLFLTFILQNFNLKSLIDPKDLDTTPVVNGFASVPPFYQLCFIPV
Chain of hERG (KCNH2) (Q12809 whole entry): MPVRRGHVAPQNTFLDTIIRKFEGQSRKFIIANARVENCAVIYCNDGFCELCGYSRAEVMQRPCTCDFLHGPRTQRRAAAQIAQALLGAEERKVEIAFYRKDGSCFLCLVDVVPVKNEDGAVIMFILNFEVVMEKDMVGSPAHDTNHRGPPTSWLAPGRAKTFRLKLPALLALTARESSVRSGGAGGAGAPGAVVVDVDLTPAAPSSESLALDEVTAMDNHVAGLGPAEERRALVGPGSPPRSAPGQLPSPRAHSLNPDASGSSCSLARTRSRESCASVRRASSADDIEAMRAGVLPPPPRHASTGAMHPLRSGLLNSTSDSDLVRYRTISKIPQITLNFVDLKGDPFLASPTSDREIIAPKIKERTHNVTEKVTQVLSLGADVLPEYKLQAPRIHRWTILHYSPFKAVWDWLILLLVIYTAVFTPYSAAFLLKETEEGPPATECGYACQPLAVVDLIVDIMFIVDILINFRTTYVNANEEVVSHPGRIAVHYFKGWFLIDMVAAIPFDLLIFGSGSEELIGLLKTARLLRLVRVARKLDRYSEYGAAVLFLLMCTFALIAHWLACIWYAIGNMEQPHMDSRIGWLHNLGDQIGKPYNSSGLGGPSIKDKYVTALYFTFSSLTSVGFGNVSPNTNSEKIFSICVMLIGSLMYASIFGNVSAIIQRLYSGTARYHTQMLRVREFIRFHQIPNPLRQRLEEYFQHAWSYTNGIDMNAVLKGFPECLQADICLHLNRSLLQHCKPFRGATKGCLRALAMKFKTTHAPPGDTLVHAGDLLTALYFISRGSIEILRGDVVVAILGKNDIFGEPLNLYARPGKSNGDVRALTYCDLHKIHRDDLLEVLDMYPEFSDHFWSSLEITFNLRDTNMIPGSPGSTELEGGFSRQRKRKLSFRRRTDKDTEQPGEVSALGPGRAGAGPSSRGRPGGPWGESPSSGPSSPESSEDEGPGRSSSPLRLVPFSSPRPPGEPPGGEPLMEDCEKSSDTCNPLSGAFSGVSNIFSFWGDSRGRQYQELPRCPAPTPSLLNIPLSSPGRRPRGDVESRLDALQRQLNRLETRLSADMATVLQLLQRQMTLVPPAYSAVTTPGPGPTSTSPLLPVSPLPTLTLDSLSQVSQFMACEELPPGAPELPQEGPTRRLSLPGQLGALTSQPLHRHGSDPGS
Chain of CYP3A4 (P08684 whole entry): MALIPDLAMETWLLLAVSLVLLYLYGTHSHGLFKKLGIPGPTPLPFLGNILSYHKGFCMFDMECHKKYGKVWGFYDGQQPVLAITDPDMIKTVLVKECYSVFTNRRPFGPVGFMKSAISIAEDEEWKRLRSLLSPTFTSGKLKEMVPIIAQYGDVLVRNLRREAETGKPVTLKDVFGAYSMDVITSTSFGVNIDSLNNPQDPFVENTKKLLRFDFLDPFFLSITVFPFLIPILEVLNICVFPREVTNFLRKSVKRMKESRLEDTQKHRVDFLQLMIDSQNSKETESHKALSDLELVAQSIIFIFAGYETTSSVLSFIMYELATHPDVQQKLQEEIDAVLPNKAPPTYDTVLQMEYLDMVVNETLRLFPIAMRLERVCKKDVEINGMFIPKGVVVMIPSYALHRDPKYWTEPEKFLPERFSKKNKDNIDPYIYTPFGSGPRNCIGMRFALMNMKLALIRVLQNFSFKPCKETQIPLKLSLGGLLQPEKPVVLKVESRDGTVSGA
Chain of Aurora kinase B (Q96GD4 whole entry): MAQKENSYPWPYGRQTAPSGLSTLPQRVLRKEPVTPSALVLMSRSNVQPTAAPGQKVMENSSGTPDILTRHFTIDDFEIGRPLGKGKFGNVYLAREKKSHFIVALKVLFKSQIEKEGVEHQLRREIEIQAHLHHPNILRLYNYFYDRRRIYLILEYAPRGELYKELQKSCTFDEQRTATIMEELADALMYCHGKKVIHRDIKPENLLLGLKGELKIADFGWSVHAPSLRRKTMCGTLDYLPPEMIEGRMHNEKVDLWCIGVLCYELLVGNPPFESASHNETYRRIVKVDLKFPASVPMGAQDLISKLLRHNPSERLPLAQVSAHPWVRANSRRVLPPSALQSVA
Chain of CYP2C9 (P11712 whole entry): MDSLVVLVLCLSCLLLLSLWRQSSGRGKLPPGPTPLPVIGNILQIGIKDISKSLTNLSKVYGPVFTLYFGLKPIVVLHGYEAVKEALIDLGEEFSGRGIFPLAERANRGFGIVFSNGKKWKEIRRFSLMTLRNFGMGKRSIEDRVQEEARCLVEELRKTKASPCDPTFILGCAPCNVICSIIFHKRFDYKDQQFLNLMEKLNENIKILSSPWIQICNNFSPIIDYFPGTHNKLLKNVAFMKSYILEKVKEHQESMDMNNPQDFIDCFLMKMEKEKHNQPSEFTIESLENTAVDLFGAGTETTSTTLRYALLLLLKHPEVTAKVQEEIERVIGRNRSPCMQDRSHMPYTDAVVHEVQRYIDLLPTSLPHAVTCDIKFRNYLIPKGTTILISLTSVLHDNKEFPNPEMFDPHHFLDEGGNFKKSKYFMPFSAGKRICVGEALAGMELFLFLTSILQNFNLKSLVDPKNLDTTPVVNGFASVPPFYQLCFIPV
Chain of CYP2D6 (P10635 whole entry): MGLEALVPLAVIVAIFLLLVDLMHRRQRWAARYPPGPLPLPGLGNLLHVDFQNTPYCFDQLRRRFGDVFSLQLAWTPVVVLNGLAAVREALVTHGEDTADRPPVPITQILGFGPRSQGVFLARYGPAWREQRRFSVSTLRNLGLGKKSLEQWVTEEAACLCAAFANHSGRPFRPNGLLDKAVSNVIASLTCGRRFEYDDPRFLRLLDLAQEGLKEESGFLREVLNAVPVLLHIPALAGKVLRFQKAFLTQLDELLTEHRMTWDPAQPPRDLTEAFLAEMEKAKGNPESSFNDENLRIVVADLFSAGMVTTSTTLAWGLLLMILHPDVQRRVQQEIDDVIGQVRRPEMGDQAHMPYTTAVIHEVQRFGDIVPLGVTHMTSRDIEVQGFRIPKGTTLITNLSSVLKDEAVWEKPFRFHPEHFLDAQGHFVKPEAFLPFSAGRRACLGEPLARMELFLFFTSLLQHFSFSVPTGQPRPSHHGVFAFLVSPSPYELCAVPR

Row | SMILES | inhibition at 0.5 h, 10 µM (CYP1A2) [%] | inhibition of growth at 50 µM (Trypanosoma cruzi) [%] | inhibition at 0.75 h, 10 µM (Aurora kinase B) [%] | inhibition at 2 h, 10 µM (hERG (KCNH2)) [%] | inhibition at 0.5 h, 10 µM (CYP3A4) [%] | inhibition at 0.5 h, 10 µM (CYP2C19) [%] | inhibition [9] [%] | inhibition at 0.5 h, 10 µM (CYP2C9) [%] | inhibition [11] [%] | inhibition at 0.5 h, 10 µM (CYP2D6) [%] | further results
1 | NC(=S)N/N=C/c1cccc(-c2ccc3c(c2)OCO3)c1 | 101 | 71.3 | -3.81 | 9.13 | 69.7 | 48.4 | 0.33 | 45.3 | 0.16 | 76.9 | cell growth (% of control) at 48 h, 10 µM [1]: 111%; viability at 72 h, 50 µM [2]: 81.5%; inhibition of growth at 50 µM (Leishmania infantum): 46.9%; viability at 72 h, 100 µM [3]: 2.61%; inhibition of growth at 50 µM (Trypanosoma brucei [4]): 61.8%; Activity (Trypanosoma brucei [5]): 38.67%; cell growth (% of control) at 48 h, 10 µM [6]: 91.9%; Activity (Trypanosoma brucei [7]): 96.33%; PF (Trypanosoma brucei [8]): 1.53; cytotoxicity at 6 h, 10 µM [10]: 15.7%
2 | Nc1nnc(-c2ccc(O)c(O)c2)s1 |  | 16.6 |  |  |  |  |  |  |  |  | 
3 | Nc1nnc(/C=C/c2ccccc2)s1 |  | 82 |  |  |  |  |  |  |  |  | 
4 | COc1ccc(-c2cccc(-c3nnc(N)s3)c2)cc1OC |  | 14.6 |  |  |  |  |  |  |  |  | 
5 | COc1cc(/C=N/NC(N)=S)ccc1O | 7.06 |  | -0.27 | 6.07 | -9.76 | -20.3 | 9.85 | -7.31 | 9.78 | 22.2 | 
6 | COc1ccc(-c2nnc(N)s2)cc1OC |  | 30.2 |  |  |  |  |  |  |  |  | 
7 | COc1ccccc1-c1nnc(N)s1 |  |  |  |  |  |  |  |  |  |  | growth inhibition (GI) (Trypanosoma cruzi): inactive
8 | COc1ccc(/C=N/NC(N)=S)cc1OC | -9.14 |  | -7.72 | 4.1 | -24.4 | -30.2 | 20.7 | -19.2 | 20.1 | -20.5 | 
9 | Nc1nnc(-c2ccc(Cl)c(Cl)c2)s1 |  | 23.4 |  |  |  |  |  |  |  |  | 
10 | COc1cccc(OC)c1-c1nnc(N)s1 |  | 27.1 |  |  |  |  |  |  |  |  | 
11 | Nc1nnc(-c2ccc(OCc3ccc(Cl)c(Cl)c3)cc2)s1 |  | 14.5 |  |  |  |  |  |  |  |  | 
12 | NC(=S)N/N=C/c1ccc(O)c(O)c1 | -6.6 |  | -12.2 | 4.17 | -7.74 | -49.1 | 56.5 | -7.51 | 30.7 | -9.48 | 
13 | Nc1nnc(-c2cccc(Br)c2)s1 |  | 41.6 |  |  |  |  |  |  |  |  | 
14 | Nc1nnc(-c2ccco2)s1 |  |  |  |  |  |  |  |  |  |  | growth inhibition (GI) (Trypanosoma cruzi): inactive
15 | Nc1nnc(-c2cccc(-c3ccccc3)c2)s1 |  |  |  |  |  |  |  |  |  |  | growth inhibition (GI) (Trypanosoma cruzi): inactive
16 | Nc1nnc(-c2ccc(-c3ccccc3)cc2)s1 |  | 31.2 |  |  |  |  |  |  |  |  | 
17 | COc1ccccc1/C=N/NC(N)=S | 29.6 |  | -16.9 | 5.91 | -23.2 | -52.9 | 9.19 | -19.8 | 5.67 | -8.91 | 
18 | NC(=S)N/N=C/c1ccc(O)cc1 | -5.15 |  | -5.27 | 7.48 | -24.4 | -42.9 | 18.2 | -21.1 | 19.6 | -3.36 | 
19 | Nc1nnc(-c2cccc(-c3ccc4c(c3)OCO4)c2)s1 |  |  |  |  |  |  |  |  |  |  | growth inhibition (GI) (Trypanosoma cruzi): inactive
20 | COc1cc(-c2nnc(N)s2)cc(OC)c1OC |  |  |  |  |  |  |  |  |  |  | growth inhibition (GI) (Trypanosoma cruzi): inactive
